Test results: ChEMBL document CHEMBL4364301 (Eur J Med Chem, 2019)

Experiments:
Type in all cases: functional
LNCaP [1] = assay: Antiproliferative activity against human LNCAP cells assessed as reduction in cell growth incubated for 96 hrs by propidium iodide based 2D monolayer assay
Procedure, shortened: (§1)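 After 24 h recovery, compound in medium or medium alone (control wells) was added at 10 half-log concentrations from 0.0032 to 100 µM, in triplicate, with at most 0.3% DMSO. After 96 h, wells were PBS-washed, stained with 7 µg/ml PI and 0.1% Triton X-100, and fluorescence read at 530/620 nm. IC50 came from a 4-parameter fit, geometric mean.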

DU-145 [2] = assay: Antiproliferative activity against human DU145 cells assessed as T/C value at 3.2 x 10^-1 uM incubated for 96 hrs by propidium iodide based 2D monolayer assay; procedure, shortened: as §1
LNCaP [3] = assay: Antiproliferative activity against human LNCAP cells assessed as T/C value at 3.2 x 10^-2 uM incubated for 96 hrs by propidium iodide based 2D monolayer assay
Procedure, shortened: as §1, with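 “Cells were kept in RPMI 1640 with 25 mM HEPES, 10% FCS and gentamicin at 37 °C under 5% CO2, and plated at 4,000-20,000 cells/well. After 24” for “After 24”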

VCaP [4] = assay: Antiproliferative activity against human VCaP cells assessed as T/C value at 3.2 x 10^-1 uM incubated for 96 hrs by propidium iodide based 2D monolayer assay
Procedure, shortened: (§2)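 VCaP cells in RPMI 1640 with 10% FCS at 37 °C, 5% CO2, seeded 4,000–20,000 cells/well and left 24 h before dosing. Compounds from DMSO stocks were diluted in half-log steps in medium, 10 concentrations 0.0032–100 μM, triplicate wells, max 0.3% DMSO. After 96 h, cells were washed, stained with 7 μg/ml propidium iodide plus 0.1% Triton X-100 for 1–2 h at room temperature, and fluorescence read at ex 530/em 620 nm.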

LNCaP [5] = assay: Antiproliferative activity against human LNCAP cells assessed as T/C value at 1 x 10^-2 uM incubated for 96 hrs by propidium iodide based 2D monolayer assay
Procedure, shortened: as §1, with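 “Cells were kept in RPMI 1640 with 25 mM HEPES, 10% FCS and gentamicin at 37 °C under 5% CO2, and plated at 4,000-20,000 cells/well. After 24” for “After 24”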

DU-145 [6] = assay: Antiproliferative activity against human DU145 cells assessed as T/C value at 3.2 x 10^-3 uM incubated for 96 hrs by propidium iodide based 2D monolayer assay; procedure, shortened: as §1
LNCaP [7] = assay: Antiproliferative activity against human LNCAP cells assessed as T/C value at 1 uM incubated for 96 hrs by propidium iodide based 2D monolayer assay
Procedure, shortened: as §1, with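 “Cells were kept in RPMI 1640 with 25 mM HEPES, 10% FCS and gentamicin at 37 °C under 5% CO2, and plated at 4,000-20,000 cells/well. After 24” for “After 24”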

CWR22R [8] = assay: Antiproliferative activity against human 22Rv1 cells assessed as T/C value at 1 x 10^-2 uM incubated for 96 hrs by propidium iodide based 2D monolayer assay
Procedure, shortened: as §1, with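 “Cells were kept in RPMI 1640 with 25 mM HEPES, 10% FCS and gentamicin at 37 °C under 5% CO2, and plated at 4,000-20,000 cells/well. After 24” for “After 24”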

CWR22R [9] = assay: Antiproliferative activity against human 22Rv1 cells assessed as T/C value at 3.2 x 10^-3 uM incubated for 96 hrs by propidium iodide based 2D monolayer assay
Procedure, shortened: as §1, with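 “Cells were kept in RPMI 1640 with 25 mM HEPES, 10% FCS and gentamicin at 37 °C under 5% CO2, and plated at 4,000-20,000 cells/well. After 24” for “After 24”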

CWR22R [10] = assay: Antiproliferative activity against human 22Rv1 cells assessed as T/C value at 3.2 x 10^1 uM incubated for 96 hrs by propidium iodide based 2D monolayer assay
Procedure, shortened: as §1, with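 “Cells were kept in RPMI 1640 with 25 mM HEPES, 10% FCS and gentamicin at 37 °C under 5% CO2, and plated at 4,000-20,000 cells/well. After 24” for “After 24”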

VCaP [11] = assay: Antiproliferative activity against human VCaP cells assessed as T/C value at 1 x 10^-1 uM incubated for 96 hrs by propidium iodide based 2D monolayer assay
Procedure, shortened: as §1, with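 “Cells were kept in RPMI 1640 with 25 mM HEPES, 10% FCS and gentamicin at 37 °C under 5% CO2, and plated at 4,000-20,000 cells/well. After 24” for “After 24”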

VCaP [12] = assay: Antiproliferative activity against human VCaP cells assessed as T/C value at 1 x 10^2 uM incubated for 96 hrs by propidium iodide based 2D monolayer assay
Procedure, shortened: as §1, with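 “Cells were kept in RPMI 1640 with 25 mM HEPES, 10% FCS and gentamicin at 37 °C under 5% CO2, and plated at 4,000-20,000 cells/well. After 24” for “After 24”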

VCaP [13] = assay: Antiproliferative activity against human VCaP cells assessed as T/C value at 3.2 x 10^-2 uM incubated for 96 hrs by propidium iodide based 2D monolayer assay; procedure, shortened: as §2
CWR22R [14] = assay: Antiproliferative activity against human 22Rv1 cells assessed as T/C value at 1 uM incubated for 96 hrs by propidium iodide based 2D monolayer assay
Procedure, shortened: as §1, with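 “Cells were kept in RPMI 1640 with 25 mM HEPES, 10% FCS and gentamicin at 37 °C under 5% CO2, and plated at 4,000-20,000 cells/well. After 24” for “After 24”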

DU-145 [15] = assay: Antiproliferative activity against human DU145 cells assessed as T/C value at 1 x 10^2 uM incubated for 96 hrs by propidium iodide based 2D monolayer assay
Procedure, shortened: as §1, with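 “Cells were kept in RPMI 1640 with 25 mM HEPES, 10% FCS and gentamicin at 37 °C under 5% CO2, and plated at 4,000-20,000 cells/well. After 24” for “After 24”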

VCaP [16] = assay: Antiproliferative activity against human VCaP cells assessed as T/C value at 1 uM incubated for 96 hrs by propidium iodide based 2D monolayer assay
Procedure, shortened: as §1, with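 “Cells were kept in RPMI 1640 with 25 mM HEPES, 10% FCS and gentamicin at 37 °C under 5% CO2, and plated at 4,000-20,000 cells/well. After 24” for “After 24”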

CWR22R [17] = assay: Antiproliferative activity against human 22Rv1 cells assessed as reduction in cell growth incubated for 96 hrs by propidium iodide based 2D monolayer assay; settings: 22Rv1, 96 h; procedure, shortened: as §1
LNCaP [18] = assay: Antiproliferative activity against human LNCAP cells assessed as T/C value at 3.2 uM incubated for 96 hrs by propidium iodide based 2D monolayer assay
Procedure, shortened: as §1, with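 “Cells were kept in RPMI 1640 with 25 mM HEPES, 10% FCS and gentamicin at 37 °C under 5% CO2, and plated at 4,000-20,000 cells/well. After 24” for “After 24”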

DU-145 [19] = assay: Antiproliferative activity against human DU145 cells assessed as T/C value at 1 x 10^1 uM incubated for 96 hrs by propidium iodide based 2D monolayer assay; procedure, shortened: as §1
DU-145 [20] = assay: Antiproliferative activity against human DU145 cells assessed as T/C value at 3.2 x 10^-2 uM incubated for 96 hrs by propidium iodide based 2D monolayer assay; procedure, shortened: as §1
CWR22R [21] = assay: Antiproliferative activity against human 22Rv1 cells assessed as T/C value at 3.2 x 10^-1 uM incubated for 96 hrs by propidium iodide based 2D monolayer assay
Procedure, shortened: as §1, with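 “Cells were kept in RPMI 1640 with 25 mM HEPES, 10% FCS and gentamicin at 37 °C under 5% CO2, and plated at 4,000-20,000 cells/well. After 24” for “After 24”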

VCaP [22] = assay: Antiproliferative activity against human VCaP cells assessed as T/C value at 3.2 uM incubated for 96 hrs by propidium iodide based 2D monolayer assay
Procedure, shortened: as §1, with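 “Cells were kept in RPMI 1640 with 25 mM HEPES, 10% FCS and gentamicin at 37 °C under 5% CO2, and plated at 4,000-20,000 cells/well. After 24” for “After 24”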

CWR22R [23] = assay: Antiproliferative activity against human 22Rv1 cells assessed as T/C value at 3.2 uM incubated for 96 hrs by propidium iodide based 2D monolayer assay
Procedure, shortened: as §1, with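 “Cells were kept in RPMI 1640 with 25 mM HEPES, 10% FCS and gentamicin at 37 °C under 5% CO2, and plated at 4,000-20,000 cells/well. After 24” for “After 24”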

DU-145 [24] = assay: Antiproliferative activity against human DU145 cells assessed as T/C value at 3.2 uM incubated for 96 hrs by propidium iodide based 2D monolayer assay
Procedure, shortened: as §1, with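 “Cells were kept in RPMI 1640 with 25 mM HEPES, 10% FCS and gentamicin at 37 °C under 5% CO2, and plated at 4,000-20,000 cells/well. After 24” for “After 24”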

VCaP [25] = assay: Antiproliferative activity against human VCaP cells assessed as reduction in cell growth incubated for 96 hrs by propidium iodide based 2D monolayer assay; procedure, shortened: as §2
DU-145 [26] = assay: Antiproliferative activity against human DU145 cells assessed as T/C value at 1 uM incubated for 96 hrs by propidium iodide based 2D monolayer assay; procedure, shortened: as §1
VCaP [27] = assay: Antiproliferative activity against human VCaP cells assessed as T/C value at 3.2 x 10^1 uM incubated for 96 hrs by propidium iodide based 2D monolayer assay; procedure, shortened: as §2
DU-145 [28] = assay: Antiproliferative activity against human DU145 cells assessed as T/C value at 3.2 x 10^1 uM incubated for 96 hrs by propidium iodide based 2D monolayer assay
Procedure, shortened: as §1, with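 “Cells were kept in RPMI 1640 with 25 mM HEPES, 10% FCS and gentamicin at 37 °C under 5% CO2, and plated at 4,000-20,000 cells/well. After 24” for “After 24”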

CWR22R [29] = assay: Antiproliferative activity against human 22Rv1 cells assessed as T/C value at 1 x 10^1 uM incubated for 96 hrs by propidium iodide based 2D monolayer assay
Procedure, shortened: as §1, with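 “Cells were kept in RPMI 1640 with 25 mM HEPES, 10% FCS and gentamicin at 37 °C under 5% CO2, and plated at 4,000-20,000 cells/well. After 24” for “After 24”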

VCaP [30] = assay: Antiproliferative activity against human VCaP cells assessed as T/C value at 1 x 10^-2 uM incubated for 96 hrs by propidium iodide based 2D monolayer assay
Procedure, shortened: as §1, with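 “Cells were kept in RPMI 1640 with 25 mM HEPES, 10% FCS and gentamicin at 37 °C under 5% CO2, and plated at 4,000-20,000 cells/well. After 24” for “After 24”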

LNCaP [31] = assay: Antiproliferative activity against human LNCAP cells assessed as T/C value at 3.2 x 10^1 uM incubated for 96 hrs by propidium iodide based 2D monolayer assay
Procedure, shortened: as §1, with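 “Cells were kept in RPMI 1640 with 25 mM HEPES, 10% FCS and gentamicin at 37 °C under 5% CO2, and plated at 4,000-20,000 cells/well. After 24” for “After 24”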

DU-145 [32] = assay: Antiproliferative activity against human DU145 cells assessed as reduction in cell growth incubated for 96 hrs by propidium iodide based 2D monolayer assay; settings: DU-145, 96 h; procedure, shortened: as §1

CC1(C)C(=O)N(c2ccc(C#N)cc2C(F)(F)F)C(=S)N1c1ccc(S(F)(F)(F)(F)F)cc1
IC50 (LNCaP [1]): 3 µM
IC70 (LNCaP [1]): 5.34 µM
T/C (DU-145 [2]): 115%
T/C (LNCaP [3]): 78%
T/C (VCaP [4]): 89%
T/C (LNCaP [5]): 76%
T/C (DU-145 [6]): 105%
T/C (LNCaP [7]): 66%
T/C (CWR22R [8]): 104%
T/C (CWR22R [9]): 106%
T/C (CWR22R [10]): 17%
T/C (VCaP [11]): 103%
T/C (VCaP [12]): 47%
T/C (VCaP [13]): 103%
T/C (CWR22R [14]): 99%
T/C (DU-145 [15]): 16%
T/C (VCaP [16]): 85%
IC50 (CWR22R [17]): 5.4 µM
IC70 (CWR22R [17]): 8.45 µM
T/C (LNCaP [18]): 51%
T/C (DU-145 [19]): 53%
T/C (DU-145 [20]): 111%
T/C (CWR22R [21]): 101%
T/C (VCaP [22]): 74%
T/C (CWR22R [23]): 78%
T/C (DU-145 [24]): 102%
IC50 (VCaP [25]): 100 µM
IC70 (VCaP [25]): > 100 µM
T/C (DU-145 [26]): 104%
T/C (VCaP [27]): 64%
T/C (DU-145 [28]): 37%
T/C (CWR22R [29]): 25%
T/C (VCaP [30]): 100%
T/C (LNCaP [31]): 10%
IC50 (DU-145 [32]): 12.7 µM
IC70 (DU-145 [32]): 29.1 µM
